Test results as given in ChEMBL document CHEMBL4842320, “Cryptic Biosynthesis of the Berkeleypenostatins from Coculture of Extremophilic Penicillium sp” (J Nat Prod, 2021).
pIC50: −log10 of the molar value. Values after ≈ are worked out from the molar mass of the structure shown. Active and inactive are the calls of the source. No cut-off for these calls is given here.

Experiments:
HPAF-II [1] = test: Inhibition of cell migration in human HPAF-II cells at 1.25 uM measured upto 24 hrs by CMFDA dye staining based fluorescence assay; type: functional; details: time hrs <=24
Summary of the method: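 Fluoroblok 96-well insert migration kinetics. HPAF-II cells were harvested at ~80% confluency, resuspended at 5 ×10^5 cells/mL in serum-free DMEM and stained with CellTracker CMFDA. Compound was present at a final 1.25 μM over 24 h. Run in triplicate, with untreated cells as control and NNGH as positive control.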

[2] = test system: Panel NCI-60 (60 carcinoma cell lines); test: Anticancer activity against human Panel NCI-60 (60 carcinoma cell lines) assessed as total growth inhibition at 1 to 10 uM measured after 48 hrs by SRB assay; type: functional, cell-based; details: dose 1-10 µM
Summary of the method: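 NCI Developmental Therapeutics Program 60-human-tumour-cell-line five-dose screen, with total growth inhibition (TGI) as the end-point.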

HPAF-II [3] = test: Cytotoxicity against human HPAF-II cells assessed as reduction in cell viability at upto 50 uM by MTT assay; type: functional, cell-based; details: dose microM <=50
Summary of the method: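 Vybrant MTT proliferation assay on HPAF-II cells harvested with 0.25% trypsin/0.53 mM EDTA, with viability checked after harvest. Compounds were tested up to 50 μM.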

HPAF-II [4] = test: Antiinvasive activity against human HPAF-II cells assessed as reduction in cell invasion at 1.25 uM measured upto 24 hrs by CMFDA dye staining based fluorescence assay; type: functional; details: time hrs <=24
Summary of the method: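 Matrigel-coated invasion inserts with 8 μm pores. HPAF-II cells were harvested, resuspended in serum-free DMEM and labelled with CellTracker CMFDA. Compound was diluted in serum-free DMEM to a final 1.25 μM. Run in triplicate, with untreated cells as control and NNGH as positive control.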

Bacillus anthracis = test: Antibacterial activity against Bacillus anthracis assessed as minimum inhibitory concentration by alamar blue dye based broth microdilution method; type: functional
Staphylococcus aureus [5] = test: Antibacterial activity against wild-type Staphylococcus aureus assessed as minimum inhibitory concentration by alamar blue dye based broth microdilution method; type: functional
Stromelysin-1 = Stromelysin-1 (Homo sapiens, UniProt P08254); test: Inhibition of MMP-3 (unknown origin)
Stromelysin-1, sequence (P08254 whole entry): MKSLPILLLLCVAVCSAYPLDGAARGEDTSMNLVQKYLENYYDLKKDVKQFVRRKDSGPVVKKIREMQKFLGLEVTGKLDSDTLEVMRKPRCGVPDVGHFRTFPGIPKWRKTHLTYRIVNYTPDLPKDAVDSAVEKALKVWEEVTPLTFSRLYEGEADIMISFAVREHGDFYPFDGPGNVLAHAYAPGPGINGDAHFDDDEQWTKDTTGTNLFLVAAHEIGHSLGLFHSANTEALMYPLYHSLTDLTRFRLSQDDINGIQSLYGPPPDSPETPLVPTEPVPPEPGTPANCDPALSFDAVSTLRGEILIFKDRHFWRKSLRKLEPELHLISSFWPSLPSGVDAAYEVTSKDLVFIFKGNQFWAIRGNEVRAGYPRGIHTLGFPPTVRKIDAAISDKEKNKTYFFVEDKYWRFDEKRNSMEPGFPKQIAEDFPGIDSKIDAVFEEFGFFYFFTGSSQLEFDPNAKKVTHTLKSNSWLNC
Summary of the method: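 MMP-3 inhibition measured with a commercial MMP-3 drug discovery kit.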

Staphylococcus aureus [6] = test: Antibacterial activity against multidrug resistant strains of Staphylococcus aureus assessed as minimum inhibitory concentration by alamar blue dye based broth microdilution method; type: functional

Row | SMILES | inhibition at 1.25 µM (HPAF-II [1]) | Activity [2] | Activity (HPAF-II [3]) | Activity (HPAF-II [4]) | MIC (Bacillus anthracis) | MIC (Staphylococcus aureus [5]) | pIC50 (Stromelysin-1) | MIC (Staphylococcus aureus [6])
1 | CCCCCCC/C=C/[C@@H]1O[C@]23C(=O)C[C@@]4(C[C@H](O[C@@H]5O[C@H](CO)[C@@H](O)[C@H](O)[C@H]5O)C[C@H]4[C@@H]2C=C1C)OC3=O | 30% | inactive | inactive | inactive |  |  |  | 
2 | CCCCCCC/C=C/[C@@H]1O[C@@]2(O)C(=O)C=C3C[C@H](O[C@@H]4O[C@H](CO)[C@@H](O)[C@H](O)[C@H]4O)C[C@H]3[C@@H]2C=C1C | 30% | Active | inactive | inactive | 4 µg/mL (≈ 7.65 µM) | 4 µg/mL (≈ 7.65 µM) | 4.30 | 4 µg/mL (≈ 7.65 µM)
3 | O=C(O)c1cn(C2CC2)c2cc(N3CCNCC3)c(F)cc2c1=O [CIPROFLOXACIN] |  |  |  |  | 0.064 µg/mL (≈ 0.193 µM) |  |  | 
4 | CCCCCCC/C=C/[C@@H]1O[C@@]2(O)C(=O)C=C3C[C@@H](O[C@@H]4O[C@H](CO)[C@@H](O)[C@H](O)[C@H]4O)C[C@H]3[C@@H]2C=C1C |  |  |  |  | 17 µg/mL (≈ 32.5 µM) | 17 µg/mL (≈ 32.5 µM) |  | 17 µg/mL (≈ 32.5 µM)
